High-throughput results as filed in PubChem BioAssay.
SENP1 FRET inh = human SENP1 catalytic domain inhibitors, primary screen, biochemical, FRET, uHTS. hit rate 0.21% among 360,000. inhibition, % at 10 µM. recombinant SENP1 catalytic domain, CyPet-SUMO1-YPet FRET cleavage;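 active = inhibition at least 30% at 10 µM, raw YFP signal under a set limit, fluorescence ratio 0.5 to 1.5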
Target sequence (Q9P0U3 419-644 limits assumed): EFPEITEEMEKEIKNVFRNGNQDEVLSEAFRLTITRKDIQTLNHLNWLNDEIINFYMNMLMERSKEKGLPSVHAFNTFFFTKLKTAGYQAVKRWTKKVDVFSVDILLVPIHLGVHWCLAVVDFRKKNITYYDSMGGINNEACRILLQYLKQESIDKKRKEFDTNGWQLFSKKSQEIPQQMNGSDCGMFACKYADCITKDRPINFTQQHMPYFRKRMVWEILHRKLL
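Material: hSENP1 catalytic domain, recombinant; medium: Tris pH 8 with BME, BSA, NP40 and catalase; compound: single concentration of 10 µM compound, 0.5% DMSO final; technique: FRET read of cyan and yellow fluorescence; timing: 50 min enzyme reaction, room temperature, light-protected; reagent: SFCypet-SUMO1-SFYpet substrate at 25 nM; control set: no-enzyme low, enzyme-DMSO high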
SENP8 block-1 = SENP8 protease inhibitors, primary screen, biochemical, luminescence; Sentrin-specific protease 8 (Homo sapiens), Q96LD8; purified SENP8, Z-RLRGG-aminoluciferin cleavage; inhibition, % at 10 µM; hit rate 1.2% among 330,000; in the data active = inhibition above about 50%
Target sequence (Q96LD8 whole entry, looked up): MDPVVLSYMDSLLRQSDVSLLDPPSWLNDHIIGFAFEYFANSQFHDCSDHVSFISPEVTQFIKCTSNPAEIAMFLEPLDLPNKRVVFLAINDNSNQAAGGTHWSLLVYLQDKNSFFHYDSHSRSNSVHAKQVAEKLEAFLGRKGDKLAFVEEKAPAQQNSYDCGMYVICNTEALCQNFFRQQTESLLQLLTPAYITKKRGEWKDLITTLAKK
SENP6 inh = SENP6 protease inhibitors, primary screen, biochemical, luminescence, uHTS; hit rate 1.8% among 330,000; Recombinant SENP6 catalytic domain, aminoluciferin luminescence; inhibition, % at 10 µM; Sentrin-specific protease 6 (Homo sapiens), Q9GZR1;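 active = inhibition above about 50% at the single tested dose, limit read from the data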
CendR NRP1 mod = modulators of CendR peptide binding to NRP-1, primary screen, biochemical, fluorescence polarization, uHTS | Neuropilin-1 (Homo sapiens), O14786 | FAM-RPARPAR peptide binding to NRP-1 | inhibition, % at 25 µM | hit rate 0.85% among 360,000 | AID 602438, 2012;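 active = inhibition or corrected inhibition above about 18%, plus a signal ratio from 0.5 to 1.5, limit read from the data, passing the limit was not always enough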
SENP7 inh = SENP7 protease inhibitors, primary screen, biochemical, luminescence, uHTS; AID 434973, 2010; recombinant SENP7, Z-RLRGG-aminoluciferin luminescence, 40 min; inhibition, % at 5 µM; hit rate 1.5% among 330,000; Sentrin-specific protease 7 (Homo sapiens), Q9BQF6;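 active = inhibition above about 50% at the single test dose, limit read from the data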
SENP8 block-2 = human SENP8 protease inhibitors, primary screen, biochemical, fluorescence, Nedd8 protein substrate, uHTS. Sentrin-specific protease 8 (Homo sapiens), Q96LD8. inhibition, % at 20 µM. hit rate 0.64% among 360,000. recombinant SENP8. AID 602440, 2012; in the data active = inhibition mostly above about 40%, no sharp cut-off; inactive = mostly below about 27%
Each line names hits and unclear results; the compound was inactive in the other large screens. Only some compounds are listed: those with a hit (about 3.3% of all), similar ones and a draw of the others.

CCC(=O)[C@@H](C)[C@@H](OC(C)=O)[C@H](C)C[C@@H](C)[C@H]1OC(=O)C[C@@]2(O)CC=C(C)C(O2)C(C)=CCCC[C@H](O[C@H]2C[C@@H](OC(N)=O)[C@H](OC(C)=O)[C@@H](C)O2)C=C[C@H](C)C[C@H]1C	none (no result: SENP8 block-1, SENP6 inh, SENP7 inh)
O=C(CCCC(=O)OCC(=O)c1cccs1)Nc1ccc(Oc2ccccc2)cc1	CendR NRP1 mod 23.2
CCOc1cc(NC(=S)NCCCN2CCOCC2)c(OCC)cc1NC(=O)c1ccccc1	none
COc1cccc(/C(C)=N/NC(=O)c2ccc(N(C)C)cc2)c1	SENP8 block-1 55, SENP6 inh 69
O=C(c1cc(-c2ccco2)on1)N1CCOCC1	none
CCOC(=O)Cn1c(=NC(=O)c2ccc([N+](=O)[O-])s2)sc2ccccc21	CendR NRP1 mod 56.3
COc1ccc(-n2c(C)c([N+](=O)[O-])c3ccc(O)c(CN(C)C)c32)cc1	SENP8 block-2 42.5
O=C(c1coc2ccc(O)cc12)C1CC1	CendR NRP1 mod 19
c1ccc(-c2nn[nH]n2)cc1	none
C(=C\c1ccccc1)/CN1CCN(C(CCc2ccccc2)c2nnnn2C2CCCCC2)CC1 (stereo unspecified)	none (no result: SENP8 block-1, SENP6 inh, SENP7 inh)
COc1cc(OC)c(NC(=O)c2cc3ccccc3cc2O)cc1Cl	none (no result: SENP8 block-1, SENP6 inh, SENP7 inh)
O=C(Nc1ccc2c(c1)OCO2)Nc1ccc2c(c1)OCO2	none
COc1cccc(C=Cc2nccc3ccccc23)c1OC	CendR NRP1 mod 25 (no result: SENP8 block-1, SENP6 inh, SENP7 inh)
Cc1ccc2oc(C(=O)Nc3nonc3C)c(C)c2c1	none
CCOc1ccccc1Nc1nc(-c2sc(NC(=O)c3ccccc3)nc2C)cs1	SENP8 block-1 59, SENP6 inh 72, SENP7 inh 64 (no result: SENP1 FRET inh, CendR NRP1 mod, SENP8 block-2)
CCCOc1ccc(/C(O)=C2/C(=O)C(=O)N(CCCOC)C2c2cccnc2)cc1 (stereo unspecified)	CendR NRP1 mod 28
Clc1ccc(/C=N/NC(=Nc2ccccc2)c2ccccn2)c(Cl)c1	none
CCCCN(c1ccccc1)S(=O)(=O)c1ccc2c(c1)CCN2C(=O)CCC(=O)O	CendR NRP1 mod 25.2
COc1ccc(CNC(=O)Cn2ccc(NC(=O)OCc3ccccc3)nc2=O)cc1	CendR NRP1 mod 38.5
CN(C)c1ncnc2c1ncn2C1CCCO1 (stereo unspecified)	CendR NRP1 mod 26 (no result: SENP8 block-1, SENP6 inh, SENP7 inh)
Cc1ccc(N=Nc2c(N)[nH]n3c(=O)cc(-c4ccccc4)nc23)cc1	SENP8 block-2 74
C[C@H](CO)N1C[C@H](C)[C@@H](CN(C)C(=O)NC2CCCCC2)Oc2ccc(NC(=O)Cc3ccccc3)cc2C1=O	none
CCCC(=O)N(Cc1cc2cc(OC)ccc2[nH]c1=O)c1ccccc1OC	none (no result: SENP8 block-1, SENP6 inh, SENP7 inh)
O=C(O)c1ccccc1-c1ccccc1C(=O)Nc1nc2ccccc2s1	none
CC(C)(C)c1ccc(SCCc2cccnc2)cc1	CendR NRP1 mod 30.9
CCC[C@H]1NC(=O)[C@H](C)N(C)C(=O)C(C)(C)C(=O)C(C)NC(=O)[C@H](Cc2ccc(OC)cc2)N(C)C(=O)[C@H](C(C)C)N(C)C(=O)CNC(=O)[C@H](CC(C)C)N(C)C(=O)CNC(=O)[C@H]([C@@H](C)CC)OC(=O)[C@H]1C (stereo partly specified)	none (no result: SENP1 FRET inh, CendR NRP1 mod, SENP8 block-2)
Cc1ccc(Cl)cc1Nc1nc(-c2sc(NC(=O)c3ccccc3)nc2C)cs1	SENP6 inh 51 (no result: SENP1 FRET inh, CendR NRP1 mod, SENP8 block-2)
CCN(CC)S(=O)(=O)c1cccc(C(=O)NC(Cc2c[nH]c3ccccc23)c2nnc3n2CCCCC3)c1 (stereo unspecified)	CendR NRP1 mod 25.8
N/C(=N\OC(=O)Cc1ccccc1)c1cccc(Br)c1	none
Nc1[nH]c(C(=O)c2ccccc2)c(-c2cccnc2)c1C(=O)NCCc1ccc(Cl)cc1Cl	none (no result: SENP8 block-1, SENP6 inh, SENP7 inh)
Nc1ccc(N=Nc2ccccc2)cc1[N+](=O)[O-]	CendR NRP1 mod 23.4 (no result: SENP8 block-1, SENP6 inh, SENP7 inh)
COc1ccc(S(=O)(=O)N2CCCCC2c2cc(C(=O)Nc3ccc(OC)cc3C)no2)cc1 (stereo unspecified)	CendR NRP1 mod 45 (no result: SENP8 block-1, SENP6 inh, SENP7 inh)
COCCCNC(=O)Cn1ccc(NC(=O)OCc2ccccc2)nc1=O	none
Cc1cc(=O)[nH]c(N=N/C(=N/Nc2ccccc2C)c2ccccc2)n1	none
N#CC1(Nc2ccc3ccccc3c2)CCCC1	none (no result: SENP8 block-1, SENP6 inh, SENP7 inh)
COc1ccc(N=Nc2c(N)nn(C)c2N)cc1	SENP8 block-2 51 (no result: SENP8 block-1, SENP6 inh, SENP7 inh)
COc1ccc(C2CC(C(F)(F)F)n3nc(C(=O)O)c(Cl)c3N2)cc1OC (stereo unspecified)	CendR NRP1 mod 35.3
